Assay results published in ChEMBL document CHEMBL1125796, “Antitumor properties of 2(1H)-pyrimidinone riboside (zebularine) and its fluorinated analogues” (1991).
“And” between values parts separate entries of the source, which are not always exact repeats. Equal values may be shown once.

What was measured:
Mus musculus [1] = experiment: Percent increase in life span of drug-treated mice relative to tumored, vehicle treated controls at a dose of 500 mg/kg orally in the presence of 500 mg/kg of zebularine.; type: functional; details: po
How it was run: (§1)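 CDF1 mice were implanted ip with 10^6 L1210 cells on day 0. Oral treatment was given on day 1 only, 24 h after implantation. In combinations, the deaminase inhibitor was given as two 250 mg/kg doses 30 min apart, as one dose immediately before ara-C, or as half the dose 30 min before and half immediately after ara-C. %ILS was calculated versus vehicle-treated tumored controls.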

Mus musculus [2] = experiment: Antitumor activity against L1210 tumor in mice, at a dose of 500 mg/kg peroral administration.; type: functional; details: route oral
How it was run: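 CDF1 mice received L1210 leukemia ip. Treatment was oral on day 1 only, 24 h after implantation, with ara-C at 500 mg/kg. Zebularine was given as a single dose immediately before ara-C, or as divided doses (e.g. 2 × 250 mg/kg 30 min apart, or half 30 min before and half immediately after). Read-out was % increase in life span.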

Mus musculus [3] = experiment: Antitumor activity against L1210 tumor in mice, at a dose of 500 mg/kg peroral administration in the presence of 10 mg/kg of zebularine.; type: functional
Mus musculus [4] = experiment: Antitumor activity against L1210 tumor in mice, at a dose of 500 mg/kg peroral administration in the presence of 100 mg/kg of zebularine.; type: functional
Mus musculus [5] = experiment: Percent increase in life span of drug-treated mice relative to tumored, vehicle treated controls at a dose of 100 mg/kg oral treatment; type: functional; how it was run: as §1
Mus musculus [6] = experiment: Percent increase in life span of drug-treated mice relative to tumored, vehicle treated controls at a dose of 500 mg/kg oral treatment; type: functional; how it was run: as §1
Mus musculus [7] = experiment: Percent increase in life span of drug-treated mice relative to tumored, vehicle treated controls at a dose of 3.13 mg/kg ip.; type: functional
How it was run: (§2)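 Tumors implanted day 0: B16 melanoma as 0.5 mL of 1:10 brei into BDF1 mice; L1210 or P388 leukemia as 10^6 cells into CDF1 mice, ip or sc. Drug was given in physiologic saline by ip or oral route, QD 1-9. %ILS was calculated against saline-treated tumored controls, with body-weight change difference as the toxicity read-out. Six mice per dose in most experiments.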

Mus musculus [8] = experiment: Percent increase in life span of drug-treated mice relative to tumored, vehicle treated controls at a dose of 6.25 mg/kg ip.; type: functional; how it was run: as §2
Mus musculus [9] = experiment: Percent increase in life span of drug-treated mice relative to tumored, vehicle treated controls at a dose of 800 mg/kg oral administration
Mus musculus [10] = experiment: Percent increase in life span of drug-treated mice relative to tumored, vehicle treated controls at a dose of 600 mg/kg ip.; type: functional; how it was run: as §2
Mus musculus [11] = experiment: Antitumor activity against L1210 tumor in mice, at a dose of 1600 mg/kg per oral administration.
Mus musculus [12] = experiment: Antitumor activity against B16 tumor in mice, at a dose of 800 mg/kg per ip administration.; type: functional; details: route intraperitoneal
How it was run: (§3)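 Tumors implanted ip on day 0: B16 melanoma (0.5 mL of 1:10 brei) in BDF1 mice, and L1210 or P388 leukemia (10^6 cells) in CDF1 mice. Compound was given ip in physiologic saline daily on days 1–9. Read-out was % increase in life span versus vehicle-treated tumored controls, with body-weight change difference also recorded. Six mice per dose, three in some P388 groups.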

Mus musculus [13] = experiment: Antitumor activity against ara-c resistance L1210 tumor in mice, at a dose of 400 mg/kg per ip administration.; type: functional; details: route intraperitoneal
How it was run: (§4)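 An ara-C-resistant L1210 leukemia line (10^6 cells) was implanted ip on day 0 in CDF1 mice. Compound was given ip in physiologic saline daily on days 1–9. Read-out was % increase in life span versus saline-treated tumored controls, plus body-weight change difference.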

Mus musculus [14] = experiment: (§5) Antitumor activity against P388 tumor in mice, at a dose of 400 mg/kg per ip administration.; type: functional; details: route intraperitoneal; how it was run: as §3
Mus musculus [15] = experiment: Antitumor activity against P388 tumor in mice, at a dose of 200 mg/kg per ip administration.; type: functional; details: route intraperitoneal; how it was run: as §3
Mus musculus [16] = experiment: Antitumor activity against B16 tumor in mice, at a dose of 400 mg/kg per ip administration.; type: functional; details: route intraperitoneal; how it was run: as §3
Mus musculus [17] = experiment: Antitumor activity against ara-c resistance L1210 tumor in mice, at a dose of 200 mg/kg per ip administration.; type: functional; details: route intraperitoneal; how it was run: as §4
Mus musculus [18] = experiment: Antitumor activity against ara-c resistance L1210 tumor in mice, at a dose of 800 mg/kg per ip administration.; type: functional; details: route intraperitoneal; how it was run: as §4
Mus musculus [19] = experiment: Antitumor activity against L1210 tumor in mice, at a dose of 400 mg/kg per ip administration.; type: functional; details: route intraperitoneal; how it was run: as §3
Mus musculus [20] = experiment: Antitumor activity against P388 tumor in mice, at a dose of 600 mg/kg per ip administration.; type: functional; details: route intraperitoneal; how it was run: as §3
Mus musculus [21] = experiment: Percent increase in life span of drug-treated mice relative to tumored, vehicle treated controls at a dose of 200 mg/kg ip.; type: functional; how it was run: as §2
Mus musculus [22] = experiment: Antitumor activity against […] tumor in mice, at a dose of 400 mg/kg per ip administration.; type: functional; details: route intraperitoneal; how it was run: as §3
Mus musculus [23] = experiment: Percent increase in life span of drug-treated mice relative to tumored, vehicle treated controls at a dose of 400 mg/kg ip.; type: functional; details: 400 mg/kg; how it was run: as §2
Mus musculus [24] = experiment: as §5; type: functional; details: route intraperitoneal; how it was run: as §3; remark: listed apart in the source
Mus musculus [25] = experiment: Antitumor activity against L1210 tumor in mice, at a dose of 800 mg/kg per ip administration.; type: functional; details: route intraperitoneal; how it was run: as §3
Mus musculus [26] = experiment: Percent increase in life span of drug-treated mice relative to tumored, vehicle treated controls at a dose of 1600 mg/kg orally.; details: oral
Mus musculus [27] = experiment: Antitumor activity against B16 tumor in mice, at a dose of 200 mg/kg per ip administration.; type: functional; details: route intraperitoneal; how it was run: as §3
Mus musculus [28] = experiment: Percent increase in life span of drug-treated mice relative to tumored, vehicle treated controls at a dose of 800 mg/kg, ip administration
Mus musculus [29] = experiment: Percent increase in life span of drug-treated mice relative to tumored, vehicle treated controls at a dose of 800 mg/kg ip.; type: functional; details: 800 mg/kg; how it was run: as §2

`Nc1ccn([C@@H]2O[C@H](CO)[C@@H](O)[C@@H]2O)c(=O)n1` [CYTARABINE] gave an ILS at 500 mg/kg (Mus musculus [1]) of 74%, a Weight change difference (Mus musculus [2]) of -0.5 g and a Weight change difference (Mus musculus [3]) of -2.2 g. The Weight change difference (Mus musculus [4]) was -1 g, the ILS (Mus musculus [5]; 100 mg/kg) was 68% and the ILS at 100 mg/kg (Mus musculus [5]; Mus musculus, po) was 68%. The ILS (Mus musculus [6]) was 44% and 74% and 80%.
`OC[C@H]1O[C@@H](n2cnc3cncnc32)[C@H](O)[C@@H]1O` [NEBULARINE] gave an ILS (Mus musculus [7]; 3.13 mg/kg) of 52%, an ILS at 3.13 mg/kg (Mus musculus [7]; Mus musculus, ip) of 60% and an ILS (Mus musculus [8]; 6.25 mg/kg) of 34%. For the same compound, the ILS at 6.25 mg/kg (Mus musculus [8]; Mus musculus, ip) was 40%.
Work on `O=c1ncccn1[C@@H]1O[C@H](CO)[C@@H](O)[C@H]1O` [ZEBULARINE] yielded an ILS at 800 mg/kg (Mus musculus [9]) of 81%, an ILS at 600 mg/kg (Mus musculus [10]) of 45% and a Weight change difference (Mus musculus [11]) of -2.3 g. The Weight change difference (Mus musculus [12]) was 0 g, the Weight change difference (Mus musculus [13]) was -1.8 g and the Weight change difference (Mus musculus [14]) was -1.2 g. The Weight change difference (Mus musculus [15]) was -2 g and -0.7 g, the Weight change difference (Mus musculus [16]) was -0.1 g and -0.2 g and the Weight change difference (Mus musculus [17]) was -1.6 g. It also gave a Weight change difference (Mus musculus [18]) of -3.4 g, a Weight change difference (Mus musculus [19]) of -0.4 g and a Weight change difference (Mus musculus [20]) of -1.3 g. The ILS (Mus musculus [21]; 200 mg/kg) was 34% and 25% and 40%, the ILS at 200 mg/kg (Mus musculus [21]; Mus musculus, ip) was 36% and the Weight change difference (Mus musculus [22]) was -2.1 g. The ILS (Mus musculus [23]) was 66% [middle of 7 runs], the Weight change difference (Mus musculus [24]) was -2.3 g and the Weight change difference (Mus musculus [25]) was -2.8 g. It also gave an ILS at 1600 mg/kg (Mus musculus [26]) of 112%, a Weight change difference (Mus musculus [27]) of -0.5 g and an ILS at 800 mg/kg (Mus musculus [28]) of 110%. For the same compound, the ILS (Mus musculus [29]) was 77% [middle of 5 runs].
